DAT uptake mod = modulates human dopamine transporter uptake under cocaine; 1.3% of 110,000 active; AID 449768; LLC-PK1 hDAT cells, [14C]-dopamine uptake with cocaine IC80; actives deviate in either direction; Q01959; B-score at 10 µM;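 active = Z score or B-score, a plate-position-corrected score, falls beyond the plate's 99.7% confidence bounds, in either direction; inactive = both scores lie inside the 99.7% bounds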
Target sequence (Q01959 whole entry, looked up): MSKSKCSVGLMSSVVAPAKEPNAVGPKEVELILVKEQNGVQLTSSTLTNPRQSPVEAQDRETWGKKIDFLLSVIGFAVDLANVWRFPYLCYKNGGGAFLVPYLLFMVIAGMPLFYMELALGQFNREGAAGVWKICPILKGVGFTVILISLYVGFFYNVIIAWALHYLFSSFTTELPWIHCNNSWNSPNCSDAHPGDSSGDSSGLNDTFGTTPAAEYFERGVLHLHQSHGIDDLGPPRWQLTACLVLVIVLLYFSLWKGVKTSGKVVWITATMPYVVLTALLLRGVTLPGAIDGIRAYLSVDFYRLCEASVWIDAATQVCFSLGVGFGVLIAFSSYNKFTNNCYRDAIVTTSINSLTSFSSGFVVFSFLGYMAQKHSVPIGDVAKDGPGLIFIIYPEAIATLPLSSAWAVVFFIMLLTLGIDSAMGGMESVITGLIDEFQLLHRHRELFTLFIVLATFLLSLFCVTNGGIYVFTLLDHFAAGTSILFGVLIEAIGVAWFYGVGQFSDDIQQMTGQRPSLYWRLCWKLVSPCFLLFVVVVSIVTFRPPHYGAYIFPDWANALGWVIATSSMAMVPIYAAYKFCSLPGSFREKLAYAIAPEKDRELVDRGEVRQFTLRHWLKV
Measles CPE = protection of cells from measles virus | protection (pct of control), % at 4 µM | Measles virus-infected cells, CPE protection, absorbance | 1.5% of 140,000 active; in the data active = protection mostly above about 24%, no sharp cut-off; inactive = mostly below about 26%
BB579 growth dn = chemicals that inhibit yeast BB579 growth in restrictive medium (lifespan-shortening candidates); S. cerevisiae BB579 growth, OD615, 48 h; inhibition, % at 10 µM; 0.51% of 140,000 active; AID 804;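 active = inhibition above a set limit, 3 SD over the mean compound inhibition, cut at about 44% in these data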
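Assay system – yeast BB579 (DeaD) · Dosing – single compound dose of 10 µM, 0.25% DMSO final · Detection – OD615 turbidity measurement · Buffer or medium – CSMM-D restrictive synthetic medium containing dextrose (glucose) · Benchmarks – positive control amphotericin B 10 µg/mL · Incubation – 48 h exposure, 30 °C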
RAM inhibit = yeast RAM network inhibition. S. cerevisiae dse1pr::URA3 reporter, 5-FOA growth OD615, 2 d; analog-sensitive cbk1-as2 kinase mutant strain. inhibition, % at 50 µM. 1.8% of 190,000 active;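 active = inhibition above a set limit, 3 SD over mean compound inhibition, cut at about 8.4% in these data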;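 note: inhibition rescues growth on 5-FOA so higher OD means more RAM inhibition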
WT yeast gro inh = growth inhibition of WT yeast, mitochondrial fusion screen; AID 1362; 2.1% of 190,000 active; inhibition, % at 10 µM; mitochondrial fusion phenotypic screen, WT strain; in the data active = inhibition above about 58%; tested in S. cerevisiae
Yeast life ext = extends the lifespan of yeast | S. cerevisiae growth with nicotinamide, OD615; deaD strain in restrictive glucose medium | inhibition of the nicotinamide effect, % at 10 µM | 0.68% of 130,000 active | AID 775;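 active = inhibition above a set limit, placed 3 SD over the median of all compounds, cut at about 26% in these data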
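Material: Modified budding yeast, DeaD strain | Medium: Restrictive glucose medium | Probe or stimulus: 1.5 mM nicotinamide | Dosing: Single dose 10 µM compound, 0.25% DMSO | Times: 48 h at 30 °C | Technique: OD615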
A number is an active result; – = inactive; · = not tested or not shown. Sampled rows, rich in hits. Any-hit rate of the full collection: about 6.1%.

SMILES	DAT uptake mod	Measles CPE	BB579 growth dn	RAM inhibit	WT yeast gro inh	Yeast life ext
Cc1ccc(OC(=O)c2cccc(C(=O)Oc3ccc(C)cn3)n2)nc1	-8	–	–	–	–	–
COc1cc(/C=C2\CC/C(=C\c3ccc(OCCO)c(OC)c3)C2=O)ccc1OCCO	·	·	·	–	–	·
Cc1ccccc1Cn1nc(C)c(NC(=O)c2sc3ccccc3c2Cl)c1C	–	64.2	–	–	–	–
CCOC(=O)C1CCCN(C(=O)CN2C(=O)/C(=C/c3ccc(OC)cc3)Oc3ccccc32)C1 (stereo not given)	·	–	–	–	59.4	–
CC1CCN(S(=O)(=O)c2ccc(N/N=C(/C#N)C(N)=O)cc2)CC1	–	–	–	–	78	–
Cc1nn(C)c(C)c1S(=O)(=O)N(CC(=O)N1CCc2ccccc21)c1ccc(C(C)C)cc1	–	–	–	–	–	–
O=C(O)c1nc2ccccc2nc1C(=O)O	–	–	–	–	·	–
COCCCNC(=O)CC1C(=O)N(Cc2ccccc2)C(C)c2nc3ccccc3n21 (stereo not given)	·	·	·	–	–	·
CCOC(=O)C1CCCN(C(=O)CN2C(=O)c3ccccc3C2=O)C1 (stereo not given)	–	–	–	–	–	–
Cc1ccccc1C(=O)Nc1ccccc1-c1nnn(CC(=O)Nc2ccc3c(c2)OCCO3)n1	–	–	–	–	–	–
O=C(NCc1ccccc1)C1=C[C@H](c2csc3ccccc23)C[C@H](OCc2ccc(CO)cc2)O1	–	·	·	·	·	·
Cc1ccc(OCC(=O)Sc2ccc(C)cc2)cc1	–	38	–	–	–	–
CC(C)N1C(=O)CCC1C(=O)NCCc1ccc(Cl)cc1 (stereo not given)	·	30	–	–	–	–
Cc1cc(OCC(=O)OCC(=O)Nc2cc(C(F)(F)F)ccc2N2CCOCC2)ccc1Cl	·	–	–	9.1	–	–
CCCC/C=C/[C@H](c1ccccc1)[C@H](CO)Cc1cccnc1	–	·	·	·	·	·
COC(=O)C1=C(C(=O)OC)[C@@H]2N(C)c3ccc(OC)cc3[C@@]23C[C@@H](C(=O)OC)N(C(=O)COCc2ccccc2)C3=N1	–	·	·	·	·	·
O=S(=O)(c1ccc(Br)s1)N1CCN(Cc2ccc3c(c2)OCO3)CC1	–	–	–	–	61	–
Nc1ncnc2c1ncn2[C@H]1C[C@H](O)[C@@H](CO)O1	–	–	–	–	–	–
O=C(CCNc1n[nH]c(=O)[nH]c1=O)N1CCOCC1	-3.4	–	–	–	–	–
CCCCCCCSc1nsc(N)n1	–	–	–	–	66	·
CCOC(=O)CSc1nc2cc(OC)ccc2cc1C#N	-9.8	–	–	–	–	–
Cc1cccc(CN2C(=O)[C@H]3Cc4c([nH]c5ccccc45)C(C)(C)N3C2=O)c1	–	·	·	·	·	·
Cc1[nH]c2ccccc2c1C(=O)CSC(=S)N1CCCCC1	·	–	–	–	–	–
Cc1ccc(C(=O)CSc2nnc(-c3c[nH]c4ccccc34)o2)cc1	–	–	–	–	–	–
CCCCCc1ccc(OCCCC[n+]2ccccc2)c(CCCCC)c1	·	·	·	–	86	·
SMILES	DAT uptake mod	Measles CPE	BB579 growth dn	RAM inhibit	WT yeast gro inh	Yeast life ext
Nc1nc2ccccc2nc1N	-8	–	–	–	–	–
Clc1ccc2c(N/N=C/c3cccc(Br)c3)ccnc2c1	·	–	–	–	99	–
Cc1ccccc1OCC1CN(CN2CCOCC2)C(=O)O1 (stereo not given)	–	–	–	–	–	–
Cc1ccc(C2CN(C)C3(C(=O)Nc4ccccc43)C23COc2ccccc2C3=O)cc1 (stereo not given)	·	–	–	–	72.9	–
CCOc1ccc(NC(=O)CNC(=O)c2ccc(OC)c(OC)c2)cc1	–	–	–	8.8	–	–
CCOC(=O)C1=C(C)Nc2ccccc2N=C1NC(=O)/C=C/c1ccc(OC)cc1OC	·	·	·	–	–	·
Cc1ccc(NC(=O)C(c2ccccc2)N(C)C)cc1Cl (stereo not given)	·	·	·	–	–	·
CC(C)CCNC(=O)c1onc(CSc2ccccn2)c1C(=O)NCCC(C)C	–	·	·	·	·	·
CN(C)CCCC(=O)c1ccc2c(c1)OCO2	–	35	–	–	–	–
COc1cccc(N2CCN(CC(=O)Nc3ccc(SC(F)F)cc3)CC2)c1	·	–	–	–	63	–
CCOC(=O)c1cccc(C(=O)OCC)n1	–	–	–	–	–	–
O=C(CCc1ccccc1)NCCCN1CCOCC1	–	–	–	–	–	66
CCC(=O)N1CCN(CCN=CC2=C(O)CC(c3cccs3)CC2=O)CC1 (stereo not given)	–	–	–	–	–	53
